Measured values pooled from the literature.
Lines come from different studies, so protocols differ.
Target: RAC-gamma serine/threonine-protein kinase (AKT3, Homo sapiens, UniProt Q9Y243)

effect on	action	technique	concentration	endpoint	result	Structure (SMILES)
cell-free assay		competition with immobilised ligand	1 µM	remaining binding	100%	Cc1c(NC(=O)c2cc(C(N)=O)nc3cc(F)ccc23)c(C(F)(F)F)nn1Cc1ccc(C(C)(C)C)cc1
enzyme activity	inhibitor		1 µM	activity vs control	79%	Cc1ccc(C(=O)NCc2ccsc2)cc1C#Cc1cn(C(C)C)c2ncnc(N)c12
cell-free assay		competition with immobilised ligand	1 µM	remaining binding	84%	Cn1nc(C(F)(F)F)cc1-c1cnc(N2CCc3cc(S(=O)(=O)Nc4c(F)cc(Cl)cc4F)cc(N4CCCC4=O)c32)nc1
enzyme activity	inhibitor		5 µM	remaining activity	97.6%	O=C(Nc1cnn(-c2csc(C(=O)NC3COC3)c2)c1)Nc1c(F)cccc1Cl
cell-free assay			0.5 µM	remaining signal	102%	Cc1ccc(NC(=O)c2ccc(CN3CCN(C)CC3)cc2)cc1Nc1nc(-c2cccnc2)cs1
cell-free assay		competition with immobilised ligand	1 µM	remaining binding	100%	CN(c1ccnc(CNc2nc(Nc3ccc4c(c3)CC(=O)N4)ncc2C(F)(F)F)n1)S(C)(=O)=O
enzyme activity	inhibitor		10 µM	remaining activity	91%	CCN(CC)c1ccc(C2=NNC(=O)CC2C)cc1[N+](=O)[O-] (stereo not shown)
enzyme activity	inhibitor		0.3 µM	inhibition	-4%	CNC(=O)c1cc(Oc2ccc(NC(=O)Nc3ccc(Cl)c(C(F)(F)F)c3)cc2)ccn1
thermal stability		DSF	10 µM	ΔTm	-0.7 °C	N#CC1c2c([nH]c3c(Cl)c(Cl)ccc23)C(=O)NC12CCCCC2 (racemic)
enzyme activity	inhibitor		1 µM	inhibition	< 10%	CCCS(=O)(=O)Nc1ccc(F)c(C(=O)c2c[nH]c3ncc(-c4ccc(Cl)cc4)cc23)c1F
enzyme activity	inhibitor	radiometric	1 µM	remaining activity	89%	CC(C)(C)c1nc2c(s1)c1nc(N)ncc1c1ccc(NS(=O)(=O)c3c(F)cccc3F)c(F)c12
enzyme activity	inhibitor		50 nM	remaining activity	97%	CCCOc1ccc(OC)c(F)c1C(=O)c1ccc(C(=O)N[C@@H]2CNC[C@H]2NC(=O)c2ccc3[nH]ncc3c2)cc1
enzyme activity	inhibitor		1 µM	remaining activity	96.5%	CC(C)(O)[C@H]1CC[C@H](Nc2ccc3ncc(-c4cccc(C(F)(F)F)c4)n3n2)CC1
cell-free assay		competition with immobilised ligand	1 µM	remaining binding	100%	FC(F)(F)c1ccc2c(c1)nc(-c1cccnc1)n2C1CC1
thermal stability		DSF	10 µM	ΔTm	0 °C	CC1(C)NC(=O)c2[nH]c3c(Cl)c(Cl)ccc3c2C1C#N (stereo not shown)
cell-free assay			0.5 µM	remaining signal	71.7%	CCN(CC)CCNC(=O)c1c(C)[nH]c(/C=C2\C(=O)Nc3ccc(F)cc32)c1C

effect on	action	technique	concentration	endpoint	result	Structure (SMILES)
enzyme activity	inhibitor		10 µM	remaining activity	94.8%	Cc1sc(C(=O)NC2COC2)cc1-n1cc(NC(=O)Nc2c(F)cccc2Cl)cn1
cell-free assay			0.5 µM	remaining signal	100%	O=C1NC(=O)c2cc(Nc3ccc(F)cc3)c(Nc3ccc(F)cc3)cc21
cell-free assay		competition with immobilised ligand	1 µM	remaining binding	65%	CO[C@@H](C)c1c(Nc2ccc([C@@H](N(C)C(=O)C3CCS(=O)(=O)CC3)C(F)(F)F)cc2)cnc2cc(Cl)nn12
thermal stability		DSF	10 µM	ΔTm	0.1 °C	CCC1(CC)NC(=O)c2c(c3ccc(Cl)c(Cl)c3n2C)C1C#N (stereo not shown)
binding		competition with immobilised ligand	1 µM	remaining binding	100%	O=c1nc(-c2ccccn2)sc2ccccc12
thermal stability		DSF	10 µM	ΔTm	0 °C	Cn1c2c(Cl)c(Cl)ccc2c2cc[nH]c(=O)c21
enzyme activity	inhibitor	radiometric	1 µM	remaining activity	78%	Cc1cnc(NC2CCOCC2)nc1-n1cnc(C(=O)NC(CN)c2cc(F)cc(Cl)c2)c1 (stereo not shown)
cell-free assay			0.5 µM	remaining signal	95.5%	N#CCCc1ccc2c(c1)-c1[nH]c3ccc([N+](=O)[O-])cc3c1CC(=O)N2
thermal stability		DSF	10 µM	ΔTm	-0.1 °C	Cn1c2c(c3ccc(Cl)c(Cl)c31)C(C#N)C1(CCCC1)NC2=O (stereo not shown)
cell-free assay		competition with immobilised ligand	0.1 µM	remaining binding	100%	CS(=O)(=O)N1CCCC(NC(=O)[C@H](CCC2CCCCC2)NC(=O)c2ccc(CNC(=O)c3cnc4ccccn34)cc2)C1 (stereo partly shown)
cell-free assay			0.5 µM	remaining signal	74.6%	C#Cc1cccc(Nc2ncnc3cc(OCCOC)c(OCCOC)cc23)c1
thermal stability		DSF	10 µM	ΔTm	0 °C	CN1CCC2(CC1)NC(=O)c1c(c3ccc(Cl)c(Cl)c3n1C)C2C#N (racemic)
cell-free assay		competition with immobilised ligand	1 µM	remaining binding	100%	CN(C)CC#Cc1ccc(OCCCc2sc(N3CCc4cccc(C(=O)Nc5nc6ccccc6s5)c4C3)nc2C(=O)O)c(F)c1
enzyme activity	inhibitor		23.5 nM	remaining activity	100%	Cc1ccc(C(=O)Nc2ccc(CN3CCN(C)CC3)c(C(F)(F)F)c2)cc1C#Cc1cnc2cccnn12
enzyme activity	inhibitor		1 µM	inhibition	6%	COc1cc2ncnc(Nc3ccc(Oc4ccccc4)cc3C)c2cc1OC
